Experimental data from ChEMBL document CHEMBL1123566, “Synthesis and cardiac electrophysiological activity of 2- and 3-[(substituted phenyl)alkyl]quinuclidines. Structure-activity relationships” (1987).
Values joined by “and” are separate entries in the source; they are usually repeats but may differ in a detail not shown here. Equal values may be shown once.

Experiments:
Canis familiaris [1] = species: Canis familiaris; assay: In vitro electrophysiological evaluation in canine cardiac occurred is 30 uM.; format: functional; settings: Canis lupus familiaris; Heart
Canis familiaris [2] = assay: Conduction time was determined by intraduodenal administration of two dosages of 10 mg/kg (low dose) of compound in anesthetized dogs. Value was reported for experiment 1; format: functional, Canis lupus familiaris
Procedure, shortened: (§1)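 Anesthetized dogs given the compound intraduodenally, generally as two doses with the second a cumulative total (low/high). FRP and CT measured at 15, 30 and 45 min after dosing. HR and BP taken during nonpacing intervals. Values are percent change from control per animal. Activity criterion is FRP or CT prolonged ≥12%. Vehicle: 5% dextrose in water/tragacanth.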

Canis familiaris [3] = assay: Left ventricular refractory period was determined by intraduodenal administration of two dosages(high dose) of 30 mg/kg of compound in anesthetized dogs. Value was reported for experiment 1; format: functional, Canis lupus familiaris, Cardiac ventricle
Procedure, shortened: (§2)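 Anesthetized dogs, usually given two intraduodenal doses, with the second dose cumulative (low/high). Left ventricular FRP and CT were determined at 15, 30 and 45 min after dosing. HR and BP were measured during nonpacing intervals. Values are % change from control at low/high dose, for individual animals. The vehicle-stability set used 5% dextrose in water/tragacanth (n = 8).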

Canis familiaris [4] = species: Canis familiaris; assay: In vitro electrophysiological evaluation in canine cardiac ventricular muscle reported as % change for the functional refractory period (FRP) at 10 uM at concentration range of 0.1-100 uM; design: species or system Canis lupus familiaris, Muscle tissue
Procedure, shortened: (§3)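 Canine right ventricle and papillary muscle strips in oxygenated Tyrode's solution, fitted with stimulating and recording electrodes. The extra-stimulus conduction-interval method was adapted for in vitro use. FRP and CT were read from a conduction-interval curve before and after various compound concentrations, and expressed as percent change from control. Compounds were taken from 10 mM deionized-water stock into Tyrode's. Each strip was used once as its own control.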

Canis familiaris [5] = species: Canis familiaris; assay: In vitro electrophysiological evaluation in canine cardiac Purkinje fibres reported as percent change Vmax at 10 uM at concentration range of 5-50 uM; format: functional; settings: Canis lupus familiaris, Purkinje fiber
Procedure, shortened: (§4)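 Canine cardiac Purkinje fibers, intracellular recording, paced at a basic cycle length of 1 s. APD95 and Vmax are recorded together across cumulative concentrations. Compound is a 10 mM aqueous stock diluted into Tyrode's solution. Each fiber is used once as its own control. Readouts are percent change from control at 10 μM, and the maximum change with the concentration where it occurred.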

Canis familiaris [6] = species: Canis familiaris; assay: In vitro electrophysiological evaluation in canine cardiac Purkinje fibres reported as percent change Vmax at 10 uM at concentration range of 0.1-30 uM; format: functional; settings: Canis lupus familiaris, Purkinje fiber
Procedure, shortened: (§5)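 Canine cardiac Purkinje fibres, intracellular microelectrode recording, paced at a basic cycle length of 1 s. APD95 and Vmax read simultaneously. Compound: 10 mM stock in deionized water, diluted into Tyrode's solution, tested over the stated concentration range. Each fibre used once as its own control. Result is % change from control, given at 10 µM or as the maximum with its concentration. M = <10% decrease or an increase in Vmax.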

Canis familiaris [7] = assay: Mean arterial blood pressure was determined by intraduodenal administration of two dosages of 10 mg/kg (low dose) of compound in anesthetized dogs. Value was reported for experiment 1; format: functional, Canis lupus familiaris; procedure, shortened: as §2
Canis familiaris [8] = assay: Heart rate was determined by intraduodenal administration of two dosages of 10 mg/kg (low dose) of compound in anesthetized dogs. Value was reported for experiment 1; format: functional, Canis lupus familiaris; procedure, shortened: as §1
Canis familiaris [9] = species: Canis familiaris; assay: (§6) In vitro electrophysiological evaluation in canine cardiac occurred is 100 uM.; format: functional; settings: Canis lupus familiaris; Heart
Canis familiaris [10] = assay: Conduction time was determined by intraduodenal administration of two dosages of 10 mg/kg (low dose) of compound in anesthetized dogs. Value was reported for experiment 2; format: functional, Canis lupus familiaris
Procedure, shortened: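 Anesthetized dogs; compound given intraduodenally, generally as two doses, the second a cumulative (high) dose. LV functional refractory period and conduction time measured 15, 30 and 45 min after dosing; heart rate and blood pressure measured during nonpacing intervals. Values are % change from control, given per individual animal. Active if FRP or CT prolonged by ≥12%.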

Canis familiaris [11] = species: Canis familiaris; assay: In vitro electrophysiological evaluation in canine cardiac Purkinje fibres reported as % change for action potential duration at 10 uM at 5-50 uM concentration range; format: functional, Canis lupus familiaris, Purkinje fiber; procedure, shortened: as §4
Canis familiaris [12] = assay: Heart rate was determined by intraduodenal administration of two dosages of 30 mg/kg (high dose) of compound in anesthetized dogs. Value was reported for experiment 2; format: functional, Canis lupus familiaris; procedure, shortened: as §1
Canis familiaris [13] = species: Canis familiaris; assay: In vitro electrophysiological evaluation in canine cardiac ventricular muscle reported as maximum % change for functional refractory period (FRP) at 0.1-100 uM concentration range; concentration at which it occurred is 10 uM.; design: species or system Canis lupus familiaris, Muscle tissue; procedure, shortened: as §3
Canis familiaris [14] = assay: Conduction time was determined by intraduodenal administration of two dosages of 30 mg/kg (high dose)of compound in anesthetized dogs. Value was reported for experiment 1; format: functional, Canis lupus familiaris; procedure, shortened: as §1
Canis familiaris [15] = assay: Left ventricular refractory period was determined by intraduodenal administration of two dosages of 10 mg/kg (low dose) of compound in anesthetized dogs. Value was reported for experiment 2; format: functional, Canis lupus familiaris, Cardiac ventricle; procedure, shortened: as §2
Canis familiaris [16] = assay: Left ventricular refractory period was determined by intraduodenal administration of two dosages of 10 mg/kg (low dose) of compound in anesthetized dogs. Value was reported for experiment 1; format: functional, Canis lupus familiaris, Cardiac ventricle; procedure, shortened: as §2
Canis familiaris [17] = assay: Mean arterial blood pressure was determined by intraduodenal administration of two dosages of 10 mg/kg (low dose) of compound in anesthetized dogs. Value was reported for experiment 2; format: functional, Canis lupus familiaris; procedure, shortened: as §2
Canis familiaris [18] = species: Canis familiaris; assay: In vitro electrophysiological evaluation in canine cardiac Purkinje fibres reported as % change for action potential duration at 10 uM at 0.1-30 uM concentration range; format: functional, Canis lupus familiaris, Purkinje fiber; procedure, shortened: as §5
Canis familiaris [19] = species: Canis familiaris; assay: In vitro electrophysiological evaluation in canine cardiac ventricular muscle reported as maximum % change for functional refractory period (FRP) at 0.1-100 uM concentration range; concentration at which it occurred is 100 uM.; design: species or system Canis lupus familiaris, Muscle tissue; procedure, shortened: as §3
Canis familiaris [20] = assay: Heart rate was determined by intraduodenal administration of two dosages of 10 mg/kg (low dose) of compound in anesthetized dogs. Value was reported for experiment 2; format: functional, Canis lupus familiaris; procedure, shortened: as §1
Canis familiaris [21] = species: Canis familiaris; assay: as §6; format: functional, organism-based; settings: Canis lupus familiaris; Heart
Canis familiaris [22] = species: Canis familiaris; assay: In vitro electrophysiological activity in canine cardiac occurred is 50 uM.; format: functional, Canis lupus familiaris, Heart
Canis familiaris [23] = species: Canis familiaris; assay: In vitro electrophysiological activity in canine cardiac occurred is 100 uM.; format: functional, Canis lupus familiaris, Heart
Canis familiaris [24] = assay: Mean arterial blood pressure was determined by intraduodenal administration of two dosages of 30 mg/kg (high dose)of compound in anesthetized dogs. Value was reported for experiment 1; format: functional, Canis lupus familiaris; procedure, shortened: as §2
Canis familiaris [25] = assay: Left ventricular refractory period was determined by intraduodenal administration of two dosages of 30 mg/kg (high dose)of compound in anesthetized dogs. Value was reported for experiment 2; format: functional, Canis lupus familiaris, Cardiac ventricle; procedure, shortened: as §2
Canis familiaris [26] = assay: Mean arterial blood pressure was determined by intraduodenal administration of two dosages of 30 mg/kg(high dose) of compound in anesthetized dogs. Value was reported for experiment 2; format: functional, Canis lupus familiaris; procedure, shortened: as §2
Canis familiaris [27] = species: Canis familiaris; assay: In vitro electrophysiological evaluation in canine cardiac Purkinje fibres reported as percent change Vmax at 10 uM at concentration range of 0.1-100 uM; format: functional; settings: Canis lupus familiaris, Purkinje fiber; procedure, shortened: as §4
Canis familiaris [28] = assay: Heart rate was determined by intraduodenal administration of two dosages of 30 mg/kg (high dose)of compound in anesthetized dogs. Value was reported for experiment 1; format: functional, Canis lupus familiaris; procedure, shortened: as §1
Canis familiaris [29] = species: Canis familiaris; assay: In vitro electrophysiological activity in canine cardiac occurred is 30 uM.; format: functional, Canis lupus familiaris, Heart
Canis familiaris [30] = assay: Conduction time was determined by intraduodenal administration of two dosages of 30 mg/kg (high dose) of compound in anesthetized dogs. Value was reported for experiment 2; format: functional, Canis lupus familiaris; procedure, shortened: as §1
Canis familiaris [31] = species: Canis familiaris; assay: In vitro electrophysiological evaluation in canine cardiac ventricular muscle reported as % change for conduction time(CT) at 10 uM at 0.1-100 uM concentration range; format: functional, Canis lupus familiaris, Muscle tissue
Procedure, shortened: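 Canine right ventricular/papillary muscle strips in oxygenated Tyrode's, extracellular extra-stimulus conduction-interval method. FRP and CT are read from conduction-interval curves before and during rising concentrations. Compound is a 10 mM aqueous stock diluted into Tyrode's. Each strip is used once as its own control. Readouts are percent change from control at 10 μM, plus the maximum change with its concentration.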

Canis familiaris [32] = species: Canis familiaris; assay: In vitro electrophysiological evaluation in canine cardiac Purkinje fibres reported as % change for action potential duration at a concentration of 10 uM; format: functional, Canis lupus familiaris, Purkinje fiber; procedure, shortened: as §5

Structure (SMILES): C=C[C@H]1CN2CC[C@H]1C[C@@H]2[C@@H](O)c1ccnc2ccc(OC)cc12 [QUINIDINE]
- Vmax (Canis familiaris [1]): -19%
- CT (Canis familiaris [2]): 7%
- LV FRP (Canis familiaris [3]): 20%
- FRP (Canis familiaris [4]): 21% [middle of 4 runs]
- Vmax (Canis familiaris [5]): -11%
- Vmax (Canis familiaris [6]): < 10%
- Mean blood pressure (Canis familiaris [7]): 2%
- HR (Canis familiaris [8]): -22%
- Vmax (Canis familiaris [9]): -40%
- CT (Canis familiaris [10]): 10%
- APD95 (Canis familiaris [11]): -9%
- HR (Canis familiaris [12]): -39%
- FRP (Canis familiaris [13]): 22%
- CT (Canis familiaris [14]): 51%
- LV FRP (Canis familiaris [15]): 16%
- LV FRP (Canis familiaris [16]): 13%
- Mean blood pressure (Canis familiaris [17]): -7%
- APD95 (Canis familiaris [18]): -21%
- FRP (Canis familiaris [19]): 27% and 24% and 46%
- HR (Canis familiaris [20]): -18%
- Vmax (Canis familiaris [21]): -53%
- APD95 (Canis familiaris [22]): -19%
- APD95 (Canis familiaris [23]): -24%
- Mean blood pressure (Canis familiaris [24]): -4%
- LV FRP (Canis familiaris [25]): 28%
- Mean blood pressure (Canis familiaris [26]): 15%
- Vmax (Canis familiaris [27]): -10%
- HR (Canis familiaris [28]): -42%
- APD95 (Canis familiaris [29]): -39%
- CT (Canis familiaris [30]): 38%
- CT (Canis familiaris [31]): 17% and 11% and <10%
- APD95 (Canis familiaris [32]): -9%
